For experiment [1], the target named is T1, Thyroxine 5-deiodinase (Homo sapiens) (UniProt P55073).
T1 sequence (whole entry): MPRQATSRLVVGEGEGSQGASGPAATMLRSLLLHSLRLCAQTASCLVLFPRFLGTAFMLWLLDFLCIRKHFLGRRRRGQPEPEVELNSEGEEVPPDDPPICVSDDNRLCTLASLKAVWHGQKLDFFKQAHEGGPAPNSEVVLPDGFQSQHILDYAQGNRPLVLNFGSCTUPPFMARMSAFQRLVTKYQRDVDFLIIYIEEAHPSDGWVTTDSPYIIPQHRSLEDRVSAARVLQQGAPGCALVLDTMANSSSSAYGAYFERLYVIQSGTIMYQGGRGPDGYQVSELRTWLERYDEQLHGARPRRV
The experiment can be described thus: Inhibition of Human Placenta Inner-Ring Iodothyronine 5-deiodinase at the compound concentration of 5 mM. An outline of the steps: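 Human placenta microsomal fraction (225 μg/tube) incubated 60 min at 37 °C with 290 pmol T4 in 0.1 M potassium phosphate–0.01 M EDTA, pH 7.4, with 0.25 mM DTT. Inhibitors at 5 mM, diluted from 30 mM stocks in 0.04 M NaOH. rT3 formed measured by radioimmunoassay. Inhibition relative to uninhibited control, quadruplicate incubations.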

In experiment [2] the target is T1, Thyroxine 5-deiodinase (Homo sapiens). The experiment is described as follows: Inhibition of Human placenta inner-ring Iodothyronine 5-deiodinase activity measured as rT3 production in presence of DTT concentrations of 1.56 mM. An outline of the steps: (§1)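 Placenta microsomes (225 μg/tube) incubated with 290 pmol T4 in 0.1 M potassium phosphate–0.01 M EDTA (pH 7.4), 60 min, 37 °C. DTT varied over 0.2–100 mM in place of 0.25 mM. Inhibitor present at 5 mM. rT3 production (pmol/tube) measured by radioimmunoassay and compared with control tubes without inhibitor. Quadruplicate incubations.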

Experiment [3] shares this target. The experiment can be described thus: Inhibition of Human placenta inner-ring Iodothyronine 5-deiodinase activity measured as rT3 production in presence of DTT concentrations of 0.2 mM. An outline of the steps: as §1
Experiment [4] shares this target. The experiment can be described thus: Inhibition of Human placenta inner-ring Iodothyronine 5-deiodinase activity measured as rT3 production in presence of DTT concentrations of 12.5 mM. An outline of the steps: as §1
For experiment [5] the target is unchanged. The experiment is described as follows: Inhibition of Human placenta inner-ring Iodothyronine 5-deiodinase activity measured as rT3 production in presence of DTT concentrations of 100 mM. An outline of the steps: as §1

Usually inhibition stands for the relative decrease from the control value, in per cent. Read a high inhibition as strong suppression. Consider `Oc1cc(Nc2ccccc2)nc(S)n1`, for which the inhibition in experiment [1] was 31%.
In the case of `CCCc1cc(=O)[nH]c(=S)[nH]1`, the rT3 Production in experiment [2] is 13.3 pmol/tube; in experiment [3] it was 2.6 pmol/tube; in experiment [4], 43.3 pmol/tube; in experiment [5] it was 104 pmol/tube. Besides, the inhibition in experiment [1] came to 29%.
Turning to `CCc1ccc(Nc2cc(O)nc(S)n2)cc1`, in experiment [1], the inhibition was determined as 85%.
On the same count and under the same terms, for `CCc1ccc(Nc2cc(=O)[nH]c(=S)n2C)cc1` the value was 2%; for `CCc1ccc(Nc2cc(=O)n(C)c(=S)[nH]2)cc1`, 0%.
Regarding `CCCCc1ccc(Nc2cc(O)nc(S)n2)cc1`, the rT3 Production in experiment [2] was 0.8 pmol/tube; in experiment [3], 0.2 pmol/tube; in experiment [4], 2.5 pmol/tube; in experiment [5], 4.1 pmol/tube. Also, the inhibition in experiment [1] was found to be 96%.
The compound `CCCCc1ccc(Nc2cc(=O)n(C)c(=S)[nH]2)cc1` yielded an inhibition in experiment [1] of 20%.
In turn, `Nc1cc(O)nc(S)n1` gave an inhibition in experiment [1] of 16%.
The compound `Cn1c(=S)[nH]c(N)c(Cc2ccccc2)c1=O` yielded an inhibition in experiment [1] of 79%.

The values are drawn from ChEMBL document CHEMBL1122850, “Synthesis of 6-anilino-2-thiouracils and their inhibition of human placenta iodothyronine deiodinase” (J Med Chem, 1985).
